Laboratory results: ChEMBL document CHEMBL1156711, “Synthesis and cytotoxicity evaluation of some benzimidazole-4,7-diones as bioreductive anticancer agents” (Eur J Med Chem, 2008)

Tests used:
HT-29 [1] = experiment: Cytotoxicity against human HT29 cells after 72 hrs by MTT assay; format: functional, cell-based; conditions: HT-29, 72 h
How it was run: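 HT29 grown in DMEM with 10% FBS and 2 mM L-glutamine at 37 °C, 5% CO2. Seeded at 3000 cells/well and treated 24 h later; vehicle 0.1% DMSO in PBS. MTT 0.5 mg/mL for 3 h, DMSO solubilization, OD 550 nm, triplicates, corrected for MTT blank and normalized to untreated. IC50 by Chou–Talalay median-effect plot.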

HT-29 [2] = experiment: Cytotoxicity against human HT29 cells after 72 hrs by MTT assay in presence of 2 uM dicoumarol; format: functional, cell-based; conditions: HT-29, 72 h

SMILES	IC50 (HT-29 [1]) [nM]	IC50 (HT-29 [2]) [nM]
CC1=C(C)C(=O)c2c(nc(CC(C)(C)[N+](=O)[O-])n2C)C1=O	> 100000	
CO[C@@]12[C@H](COC(N)=O)C3=C(C(=O)C(C)=C(N)C3=O)N1C[C@@H]1N[C@@H]12 [MITOMYCIN]	900	2100
